Results on five compounds are retold here after ChEMBL document CHEMBL1122350, “Ferric ion sequestering agents. 11. Synthesis and kinetics of iron removal from transferrin of catechoyl derivatives of desferrioxamine B” (J Med Chem, 1983).

For assay [1], the target named is Serotransferrin (Homo sapiens) (UniProt P02787). The following applies: 500 mM.
The target is the same in assay [2]. Briefly: Ability to remove iron from transferrin, at a concentration of 0.2 mM, expressed as % iron removal in 30 minutes. In kind it is functional. A digest of the protocol:
(§1)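 Diferric transferrin was made from apotransferrin saturated with fresh Fe(NTA)2^3-, then gel-filtered in 0.1 M NaClO4/0.1 M Tris-HCl pH 7.4 (≥95% saturation by A280/A466 ≤24, A428/A466 = 0.85). The ligand was dissolved in 0.1 M Tris-HCl pH 7.4 with slight heating and mixed 1:1 with transferrin ([Fe2Tf] 2.9 × 10^-5 M) at 25.0 °C. Visible spectra were followed at 466 nm, and % iron removed was read at 30 min.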

Assay [3] in a line: Relative effectiveness at a concentration of 0.2mM, on removal of Fe from transferrin as compared to Desferal. In kind it is functional. A digest of the protocol:
(§2)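 Iron removal was measured spectrophotometrically from diferric transferrin (2.9 × 10^-5 M) in 0.1 M Tris-HCl pH 7.4 at 25.0 °C. A rough second-order rate constant k2 was taken as the % iron removed after 30 min divided by the initial ferric transferrin and ligand concentrations. The value is expressed as the ratio to the Desferal k2.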

Assay [4] concerns the target Serotransferrin (Homo sapiens) (UniProt P02787). Kind of assay: Ability to remove iron from human iron transport protein transferrin, at a concentration of 0.2 mM, expressed as % iron removal in 30 minutes. In kind it is functional. In outline: as §1
Assay [5] has the same target. Kind of assay: Ability to remove iron from human iron transport protein transferrin, at a concentration of 1.2mM, expressed as % iron removal in 30 minutes. In kind it is functional. In outline: as §1
Assay [6] has the same target. Kind of assay: Ability to remove iron from transferrin, at a concentration of 0.1 mM, expressed as % iron removal in 30 minutes. In kind it is functional. The note with it: 0.2 mM; in the assay text read “0.2 mM” for “0.1 mM”. A digest of the protocol:
as §1

Assay [7] in a line: Relative effectiveness at a concentration of 20 mM, on removal of Fe from transferrin as compared to Desferal. In kind it is functional.
Assay [8] concerns the target Serotransferrin (Homo sapiens) (UniProt P02787). Kind of assay: Ability to remove iron from human iron transport protein transferrin, at a concentration of 20 mM, expressed as % iron removal in 30 minutes. In kind it is functional.
A short description of assay [9]: Relative effectiveness at a concentration of 0.1 mM, on removal of Fe from transferrin as compared to Desferal. In kind it is functional. In outline: as §2
Assay [10] has as its target Serotransferrin (Homo sapiens) (UniProt P02787). Kind of assay: Ability to remove iron from human iron transport protein transferrin, at a concentration of 0.1 mM, expressed as % iron removal in 30 minutes. In kind it is functional. A digest of the protocol:
as §1

Serotransferrin (Homo sapiens), sequence (P02787 whole entry): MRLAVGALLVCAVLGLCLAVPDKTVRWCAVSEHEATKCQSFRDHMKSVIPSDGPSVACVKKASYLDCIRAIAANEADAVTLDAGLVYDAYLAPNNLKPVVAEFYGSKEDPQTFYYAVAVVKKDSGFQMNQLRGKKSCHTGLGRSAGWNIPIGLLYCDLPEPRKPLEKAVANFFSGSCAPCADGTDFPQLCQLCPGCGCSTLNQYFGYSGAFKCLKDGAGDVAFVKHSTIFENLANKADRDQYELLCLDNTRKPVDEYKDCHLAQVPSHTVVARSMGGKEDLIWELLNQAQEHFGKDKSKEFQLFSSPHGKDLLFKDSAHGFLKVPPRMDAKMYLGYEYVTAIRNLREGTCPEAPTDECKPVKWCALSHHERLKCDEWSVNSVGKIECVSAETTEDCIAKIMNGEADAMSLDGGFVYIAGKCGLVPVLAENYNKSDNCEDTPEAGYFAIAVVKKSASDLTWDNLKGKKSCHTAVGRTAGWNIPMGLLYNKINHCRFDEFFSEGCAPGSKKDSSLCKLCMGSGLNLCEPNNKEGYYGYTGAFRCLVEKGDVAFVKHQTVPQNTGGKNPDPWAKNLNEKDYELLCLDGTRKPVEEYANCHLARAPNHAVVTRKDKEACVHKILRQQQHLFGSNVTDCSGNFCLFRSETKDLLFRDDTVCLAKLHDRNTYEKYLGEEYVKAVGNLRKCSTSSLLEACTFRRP

For `O=C(O)CN(CCN(CC(=O)O)CC(=O)O)CC(=O)O`, the Fe removed in assay [1] stood at 37%; in assay [2], 0%.
In the case of `O=C(N[C@H]1COC(=O)[C@@H](NC(=O)c2cccc(O)c2O)COC(=O)[C@@H](NC(=O)c2cccc(O)c2O)COC1=O)c1cccc(O)c1O`, the Ratio in assay [3] worked out at 120. In assay [4], the Fe removed came to 6%.
`CC(=O)N(O)CCCCCNC(=O)CCC(=O)N(O)CCCCCNC(=O)CCC(=O)N(O)CCCCCNC(=O)c1ccc(C(=O)O)c(O)c1O`: the Ratio in [3] worked out at 130. Further, the values for the Fe removed in assay [5] and in assay [6] were 18% and 3%, respectively.
In the case of `CC(=O)N(O)CCCCCNC(=O)CCC(=O)N(O)CCCCCNC(=O)CCC(=O)N(O)CCCCCN`, the Ratio in [7] was found to be 1. The Fe removed in [8] was 5%.
Turning to `CC(=O)N(O)CCCCCNC(=O)CCC(=O)N(O)CCCCCNC(=O)CCC(=O)N(O)CCCCCNC(=O)c1cccc(O)c1O`, in assay [9], the Ratio turned out to be 180. Also, the Fe removed in assay [10] turned out to be 2%.
